Among the data in ChEMBL document CHEMBL1649528 (Antimicrob Agents Chemother, 2009) are inhibition and IC50 values, retold here.

Usually inhibition stands for the relative decrease from the control value, in per cent. What is called pIC50 is the negative decadic logarithm of the IC50, by convention in mol/L.

pIC50: −log10 of the molar value. Where only a bound is given, the exact number is not on record here.

In assay [1] the test system is West Nile virus. The experiment in a line: Antiviral activity against West Nile virus infected in CyPA-deficient human Huh7.5 cells assessed as decrease in viral replication at 4 uM after 24 hrs by luciferase reporter gene assay. The format is functional. The conditions noted are these: Huh-7, 24 h. A digest of the protocol: (§1)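 Huh-7.5 shRNA lines (CyPA knockdown sh-A and control sh-Fluc; puromycin 1 μg/ml) seeded at 2 × 10⁴/well and infected 24 h later with WNV VLP at 1 FFU/cell. Cs (0, 4 or 8 μM) or 1% ethanol added at once. Luciferase read at 24 h p.i. and expressed as % of ethanol-treated sh-Fluc. Mean ± SD of three independent experiments.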
(A reporter such as luciferase makes a cellular process visible.)

Assay [2] concerns West Nile virus. The experiment in a line: Antiviral activity against West Nile virus infected in CyPA-deficient human Huh7.5 cells assessed as decrease in viral replication at 8 uM after 24 hrs by luciferase reporter gene assay. The format is functional. The conditions noted are these: Huh-7, 24 h. A digest of the protocol: as §1
Assay [3] has as its system West Nile virus. The experiment in a line: Antiviral activity against West Nile virus infected in human Huh7.5 cells assessed as decrease in viral replication at 8 uM after 24 hrs by luciferase reporter gene assay. The format is functional. Conditions: Huh-7, 24 h. In outline: as §1
In assay [4] the test system is West Nile virus. The experiment in a line: Antiviral activity against West Nile virus infected in african green monkey Vero cells assessed as decrease in viral RNA synthesis after 24 hrs by luciferase reporter gene assay. The format is functional, organism-based. In outline: (§2)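 Stable Rluc-Neo-Rep replicon-bearing Vero cells (DENV-1 or WNV; kept in DMEM/10% FBS with 1 mg/ml G418, 37°C, 5% CO₂) treated with Cs at ≤8 μM. Read-out is replicon Renilla luciferase, and 50% effective concentration is taken from the dose response.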

In assay [5] the test system is dengue virus type 1. The experiment in a line: Antiviral activity against Dengue virus 1 infected in african green monkey Vero cells assessed as decrease in viral RNA synthesis after 24 hrs by luciferase reporter gene assay. The format is functional, organism-based. In outline: as §2
For assay [6], the system named is West Nile virus. The experiment in a line: Antiviral activity against West Nile virus infected in human Huh7.5 cells assessed as decrease in viral RNA synthesis at 8 uM after => 20 hrs by luciferase reporter gene assay. The format is functional. Conditions: Huh-7, 20 h. A digest of the protocol: (§3)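 Rluc2A-Rep replicon RNA (10 μg; WNV or DENV-1) electroporated into Huh-7.5 cells, seeded at 4 × 10⁵/well, then treated at once with 8 μM Cs or 1% ethanol. Cells washed with cold PBS and lysed at time points, and lysates frozen at −80°C. Luciferase read on 20 μl lysate. Early signal (1–10 h p.t.) reflects translation and later signal (>10 h) reflects RNA replication.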

Assay [7] deals with dengue virus type 1. The experiment in a line: Antiviral activity against Dengue virus 1 infected in human Huh7.5 cells assessed as decrease in viral RNA synthesis at 8 uM after => 20 hrs by luciferase reporter gene assay. The format is functional. Conditions: Huh-7, 20 h. A digest of the protocol:
as §3

A further assay concerns Yellow fever virus. The experiment in a line: microbe, parasite or virus in culture. The format is functional. Conditions: Huh-7, 20 h.

As for `C/C=C/C[C@@H](C)[C@@H](O)[C@H]1C(=O)N[C@@H](CC)C(=O)N(C)CC(=O)N(C)[C@@H](CC(C)C)C(=O)N[C@@H](C(C)C)C(=O)N(C)[C@@H](CC(C)C)C(=O)N[C@@H](C)C(=O)N[C@H](C)C(=O)N(C)[C@@H](CC(C)C)C(=O)N(C)[C@@H](CC(C)C)C(=O)N(C)[C@@H](C(C)C)C(=O)N1C` [CYCLOSPORINE], the inhibition at 4 µM in the assay with West Nile virus [1] stood at 10%. For the same compound, the inhibition at 8 µM was 2% in the assay with West Nile virus [2]; 4% with West Nile virus [3]; not below 70% in the assay on West Nile virus [6]; not below 70% with dengue virus type 1 [7]; not below 70% in the assay with Yellow fever virus. In addition, the pIC50 in the assay with West Nile virus [4] was 5.10; in the assay on dengue virus type 1 [5] it was not below 6.30.
